Results as given in ChEMBL document CHEMBL2057101, “Fluorocyclines. 2. Optimization of the C-9 side-chain for antibacterial activity and oral efficacy” (J Med Chem, 2012).
Values after ≈ are worked out from the molar mass of the structure shown.

Experiments:
Assay type in all cases: functional
[1] = system: Staphylococcus aureus; assay: Antibacterial activity against tetracycline-resistant Staphylococcus aureus isolate SA161 expressing TetM gene
Outline: (§1)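 Broth microdilution MIC following CLSI methods in cation-adjusted Mueller Hinton broth, prepared fresh and held at 4 °C before testing. Defibrinated horse blood added to the medium where appropriate. Runs accepted when quality control ranges for comparator antibiotics and ATCC QC strains were met.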

[2] = system: Klebsiella pneumoniae; assay: Antibacterial activity against Klebsiella pneumoniae ATCC 13883
Outline: (§2)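 MIC by broth microdilution in liquid medium per CLSI, in cation-adjusted Mueller Hinton broth made fresh and held at 4 °C before testing. Horse blood (defibrinated) added to the medium where appropriate. Runs were accepted only when the comparator antibiotics and ATCC QC strains fell within their recommended ranges.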

[3] = system: Staphylococcus aureus; assay: Antibacterial activity against tetracycline-susceptible Staphylococcus aureus ATCC 13709 Smith isolate SA100; outline: as §1
[4] = system: Escherichia coli; assay: Antibacterial activity against Escherichia coli ATCC 25922 isolate 107; outline: as §2
[5] = system: Escherichia coli; assay: Antibacterial activity against Escherichia coli isolate EC155 expressing tetA gene; outline: as §2
[6] = system: Streptococcus pneumoniae; assay: Antibacterial activity against Streptococcus pneumoniae ATCC 49619 isolate 106; outline: as §2
[7] = system: Streptococcus pneumoniae; assay: Antibacterial activity against tetracycline-resistant Streptococcus pneumoniae isolate 160 expressing tetM gene
[8] = system: Staphylococcus aureus; assay: Antibacterial activity against tetracycline-resistant Staphylococcus aureus isolate SA158 expressing TetK gene

Compound | MIC [1] [µg/mL] | MIC [2] [µg/mL] | MIC [3] [µg/mL] | MIC [4] [µg/mL] | MIC [5] [µg/mL] | MIC [6] [µg/mL] | MIC [7] [µg/mL] | MIC [8] [µg/mL]
CN(C)[C@@H]1C(O)=C(C(N)=O)C(=O)[C@@]2(O)C(O)=C3C(=O)c4c(O)c(NC(=O)CNC(C)(C)C)cc(F)c4C[C@H]3C[C@@H]12 | 0.25 (≈ 0.446 µM) | 1 (≈ 1.78 µM) | 0.25 (≈ 0.446 µM) | 0.25 (≈ 0.446 µM) | 2 (≈ 3.57 µM) | 0.016 (≈ 0.0285 µM) | 0.016 (≈ 0.0285 µM) | 0.063 (≈ 0.112 µM)
CN(C)[C@@H]1C(O)=C(C(N)=O)C(=O)[C@@]2(O)C(O)=C3C(=O)c4c(O)c(NC(=O)[C@H]5CCCN5C)cc(F)c4C[C@H]3C[C@@H]12 | 2 (≈ 3.58 µM) | 4 (≈ 7.16 µM) | 2 (≈ 3.58 µM) | 2 (≈ 3.58 µM) | 16 (≈ 28.6 µM) | 0.25 (≈ 0.448 µM) | 0.25 (≈ 0.448 µM) | 2 (≈ 3.58 µM)
CC(C)N1CCC[C@H]1C(=O)Nc1cc(F)c2c(c1O)C(=O)C1=C(O)[C@]3(O)C(=O)C(C(N)=O)=C(O)[C@@H](N(C)C)[C@@H]3C[C@@H]1C2 | 1 (≈ 1.7 µM) |  | 0.5 (≈ 0.852 µM) | 2 (≈ 3.41 µM) | 8 (≈ 13.6 µM) | ≤ 0.016 | ≤ 0.016 | 0.25 (≈ 0.426 µM)
CN(C)[C@@H]1C(O)=C(C(N)=O)C(=O)[C@@]2(O)C(O)=C3C(=O)c4c(O)c(NC(=O)[C@@H]5C[C@@H](F)CN5C)cc(F)c4C[C@H]3C[C@@H]12 | 2 (≈ 3.47 µM) | 8 (≈ 13.9 µM) | 0.5 (≈ 0.867 µM) | 4 (≈ 6.94 µM) | > 32 | 0.063 (≈ 0.109 µM) | 0.063 (≈ 0.109 µM) | 1 (≈ 1.73 µM)
CN(C)[C@@H]1C(O)=C(C(N)=O)C(=O)[C@@]2(O)C(O)=C3C(=O)c4c(O)c(NC(=O)[C@@H]5CC(F)(F)CN5C)cc(F)c4C[C@H]3C[C@@H]12 | 1 (≈ 1.68 µM) | > 32 | 1 (≈ 1.68 µM) | > 32 | > 32 | 0.5 (≈ 0.841 µM) | 0.5 (≈ 0.841 µM) | 1 (≈ 1.68 µM)
CN(C)[C@@H]1C(O)=C(C(N)=O)C(=O)[C@@]2(O)C(O)=C3C(=O)c4c(O)c(NC(=O)[C@@H]5CCCCN5)cc(F)c4C[C@H]3C[C@@H]12 | 1 (≈ 1.79 µM) | 2 (≈ 3.58 µM) | 0.5 (≈ 0.895 µM) | 0.5 (≈ 0.895 µM) | 8 (≈ 14.3 µM) | 0.031 (≈ 0.0555 µM) | 0.063 (≈ 0.113 µM) | 0.25 (≈ 0.448 µM)
CN(C)[C@@H]1C(O)=C(C(N)=O)C(=O)[C@@]2(O)C(O)=C3C(=O)c4c(O)c(NC(=O)[C@@H]5CCCCN5C)cc(F)c4C[C@H]3C[C@@H]12 | 8 (≈ 14 µM) | 2 (≈ 3.49 µM) | 2 (≈ 3.49 µM) | 0.5 (≈ 0.873 µM) | > 32 | 0.13 (≈ 0.227 µM) | 0.25 (≈ 0.437 µM) | 1 (≈ 1.75 µM)
CN(C)[C@@H]1C(O)=C(C(N)=O)C(=O)[C@@]2(O)C(O)=C3C(=O)c4c(O)c(NC(=O)[C@H]5CCCCN5)cc(F)c4C[C@H]3C[C@@H]12 | 2 (≈ 3.58 µM) | 16 (≈ 28.6 µM) | 2 (≈ 3.58 µM) | 4 (≈ 7.16 µM) | > 32 | 0.5 (≈ 0.895 µM) | 0.5 (≈ 0.895 µM) | 2 (≈ 3.58 µM)
CN(C)[C@@H]1C(O)=C(C(N)=O)C(=O)[C@@]2(O)C(O)=C3C(=O)c4c(O)c(NC(=O)c5cccn5C)cc(F)c4C[C@H]3C[C@@H]12 | 0.5 (≈ 0.902 µM) | > 32 | 0.25 (≈ 0.451 µM) | > 32 | > 32 | 8 (≈ 14.4 µM) | 8 (≈ 14.4 µM) | 0.5 (≈ 0.902 µM)
CN(C)c1cc(F)c2c(c1O)C(=O)C1=C(O)[C@]3(O)C(=O)C(C(N)=O)=C(O)[C@@H](N(C)C)[C@@H]3C[C@@H]1C2 | 4 (≈ 8.41 µM) | 8 (≈ 16.8 µM) | 1 (≈ 2.1 µM) | 4 (≈ 8.41 µM) | 32 (≈ 67.3 µM) | 0.25 (≈ 0.526 µM) | 4 (≈ 8.41 µM) | 4 (≈ 8.41 µM)
Cc1cc(C(=O)Nc2cc(F)c3c(c2O)C(=O)C2=C(O)[C@]4(O)C(=O)C(C(N)=O)=C(O)[C@@H](N(C)C)[C@@H]4C[C@@H]2C3)no1 | 0.5 (≈ 0.898 µM) | > 32 | 0.25 (≈ 0.449 µM) | > 32 | > 32 | 2 (≈ 3.59 µM) | 2 (≈ 3.59 µM) | 0.5 (≈ 0.898 µM)
CN(C)[C@@H]1C(O)=C(C(N)=O)C(=O)[C@@]2(O)C(O)=C3C(=O)c4c(O)c(NC(=O)c5ccn(C)n5)cc(F)c4C[C@H]3C[C@@H]12 | 0.5 (≈ 0.9 µM) | > 32 | 0.5 (≈ 0.9 µM) | > 32 | > 32 | 1 (≈ 1.8 µM) | 2 (≈ 3.6 µM) | 1 (≈ 1.8 µM)
CN(C)[C@@H]1C(O)=C(C(N)=O)C(=O)[C@@]2(O)C(O)=C3C(=O)c4c(O)c(NC(=O)[C@@H]5CCN5)cc(F)c4C[C@H]3C[C@@H]12 | 0.13 (≈ 0.245 µM) | 1 (≈ 1.88 µM) | 0.25 (≈ 0.471 µM) | 0.25 (≈ 0.471 µM) | 16 (≈ 30.2 µM) | 0.16 (≈ 0.302 µM) | 0.031 (≈ 0.0584 µM) | 0.5 (≈ 0.942 µM)
CN(C)[C@@H]1C(O)=C(C(N)=O)C(=O)[C@@]2(O)C(O)=C3C(=O)c4c(O)c(NS(=O)(=O)c5ccccc5)cc(F)c4C[C@H]3C[C@@H]12 | 1 (≈ 1.7 µM) | > 32 | 0.5 (≈ 0.851 µM) | 32 (≈ 54.5 µM) | > 32 | 0.25 (≈ 0.425 µM) | 0.25 (≈ 0.425 µM) | 0.5 (≈ 0.851 µM)
CN(C)[C@@H]1C(O)=C(C(N)=O)C(=O)[C@@]2(O)C(O)=C3C(=O)c4c(O)c(NS(=O)(=O)c5cccs5)cc(F)c4C[C@H]3C[C@@H]12 | 1 (≈ 1.68 µM) | > 32 | 0.5 (≈ 0.842 µM) | > 32 | > 32 | 0.25 (≈ 0.421 µM) | 1 (≈ 1.68 µM) | 0.5 (≈ 0.842 µM)
CN(C)[C@@H]1C(O)=C(C(N)=O)C(=O)[C@@]2(O)C(O)=C3C(=O)c4c(O)c(Nc5ccncn5)cc(F)c4C[C@H]3C[C@@H]12 | 2 (≈ 3.81 µM) | 8 (≈ 15.2 µM) | 0.25 (≈ 0.476 µM) | 2 (≈ 3.81 µM) | > 32 | 0.063 (≈ 0.12 µM) | 0.5 (≈ 0.951 µM) | 2 (≈ 3.81 µM)
CN(C)[C@@H]1C(O)=C(C(N)=O)C(=O)[C@@]2(O)C(O)=C3C(=O)c4c(O)c(NCCNC(C)(C)C)cc(F)c4C[C@H]3C[C@@H]12 | 4 (≈ 7.32 µM) | 8 (≈ 14.6 µM) | 1 (≈ 1.83 µM) | 2 (≈ 3.66 µM) | 16 (≈ 29.3 µM) | 0.125 (≈ 0.229 µM) | 0.25 (≈ 0.457 µM) | 1 (≈ 1.83 µM)
CN(C)[C@@H]1C(O)=C(C(N)=O)C(=O)[C@@]2(O)C(O)=C3C(=O)c4c(O)c(N)cc(F)c4C[C@H]3C[C@@H]12 | 2 (≈ 4.47 µM) | 4 (≈ 8.94 µM) | 0.25 (≈ 0.559 µM) | 2 (≈ 4.47 µM) | 32 (≈ 71.5 µM) | 0.25 (≈ 0.559 µM) | 4 (≈ 8.94 µM) | 2 (≈ 4.47 µM)
CN(C)[C@@H]1C(O)=C(C(N)=O)C(=O)[C@@]2(O)C(O)=C3C(=O)c4c(O)c(NC(=O)c5ccccc5)cc(F)c4C[C@H]3C[C@@H]12 | 0.25 (≈ 0.453 µM) | > 32 | 0.25 (≈ 0.453 µM) | > 32 | > 32 | 16 (≈ 29 µM) | 16 (≈ 29 µM) | 0.5 (≈ 0.907 µM)
CN(C)[C@@H]1C(O)=C(C(N)=O)C(=O)[C@@]2(O)C(O)=C3C(=O)c4c(O)c(NC(=O)c5cccc(C(F)(F)F)c5)cc(F)c4C[C@H]3C[C@@H]12 | 0.5 (≈ 0.807 µM) | > 32 | 0.25 (≈ 0.404 µM) | > 32 | > 32 | > 32 | > 32 | 0.13 (≈ 0.21 µM)
COc1cccc(C(=O)Nc2cc(F)c3c(c2O)C(=O)C2=C(O)[C@]4(O)C(=O)C(C(N)=O)=C(O)[C@@H](N(C)C)[C@@H]4C[C@@H]2C3)c1 | 0.25 (≈ 0.43 µM) | > 32 | 0.13 (≈ 0.224 µM) | > 32 | > 32 | > 32 | > 32 | 0.13 (≈ 0.224 µM)
CN(C)c1ccccc1C(=O)Nc1cc(F)c2c(c1O)C(=O)C1=C(O)[C@]3(O)C(=O)C(C(N)=O)=C(O)[C@@H](N(C)C)[C@@H]3C[C@@H]1C2 | 0.13 (≈ 0.219 µM) | > 32 | 0.13 (≈ 0.219 µM) | > 32 | > 32 | 32 (≈ 53.8 µM) | > 32 | 0.063 (≈ 0.106 µM)
CN(C)c1cccc(C(=O)Nc2cc(F)c3c(c2O)C(=O)C2=C(O)[C@]4(O)C(=O)C(C(N)=O)=C(O)[C@@H](N(C)C)[C@@H]4C[C@@H]2C3)c1 | 0.13 (≈ 0.219 µM) | > 32 | 0.13 (≈ 0.219 µM) | > 32 | > 32 | > 32 | > 32 | 0.13 (≈ 0.219 µM)
CN(C)c1ccc(C(=O)Nc2cc(F)c3c(c2O)C(=O)C2=C(O)[C@]4(O)C(=O)C(C(N)=O)=C(O)[C@@H](N(C)C)[C@@H]4C[C@@H]2C3)cc1 | 0.063 (≈ 0.106 µM) | > 32 | 0.063 (≈ 0.106 µM) | > 32 | > 32 | 2 (≈ 3.36 µM) | 8 (≈ 13.5 µM) | 0.063 (≈ 0.106 µM)
CN(C)[C@@H]1C(O)=C(C(N)=O)C(=O)[C@@]2(O)C(O)=C3C(=O)c4c(O)c(NC(=O)c5cccs5)cc(F)c4C[C@H]3C[C@@H]12 | 0.25 (≈ 0.448 µM) | > 32 | 0.13 (≈ 0.233 µM) | > 32 | > 32 | 16 (≈ 28.7 µM) | 16 (≈ 28.7 µM) | 0.5 (≈ 0.897 µM)
CN(C)[C@@H]1C(O)=C(C(N)=O)C(=O)[C@@]2(O)C(O)=C3C(=O)c4c(O)c(NC(=O)c5cccnc5)cc(F)c4C[C@H]3C[C@@H]12 | 4 (≈ 7.24 µM) | > 32 | 2 (≈ 3.62 µM) | > 32 | > 32 | 1 (≈ 1.81 µM) | 2 (≈ 3.62 µM) | 16 (≈ 29 µM)
CN(C)[C@@H]1C(O)=C(C(N)=O)C(=O)[C@@]2(O)C(O)=C3C(=O)c4c(O)c(NC(=O)[C@H]5CCCN5)cc(F)c4C[C@H]3C[C@@H]12 | 2 (≈ 3.67 µM) | 8 (≈ 14.7 µM) | 2 (≈ 3.67 µM) | 4 (≈ 7.35 µM) | 32 (≈ 58.8 µM) | 0.13 (≈ 0.239 µM) | 0.5 (≈ 0.918 µM) | 4 (≈ 7.35 µM)
